Test results taken from publication PMC10028500 (RSC Advances, 2023).

Key:
[1] = system: Liver (HepG2) cancer cell line; experiment: IC50 by MTT assay, HepG2; format: cell-based; conditions: HepG2, 48 h
Procedure, shortened: (§1)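 Cells were grown in DMEM at 37 °C, 5% CO2, 95% humidity, trypsinised and counted by trypan blue/hemocytometer. 10^4 cells per well were incubated 24 h, then test compound (3.5, 7, 14, 28, 56 μM; four replicates each) was added at ~70% confluence for 48 h. MTT (0.5 mg/mL) ran 4 h, then DMSO 15 min at room temperature, read at 595 nm. IC50 came from viability vs concentration curves.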

[2] = system: breast (MCF-7) cancer cell line; experiment: IC50 by MTT assay, MCF-7; format: cell-based; conditions: MCF-7, 48 h
Procedure, shortened: as §1

[3] = system: HepG2 cells; experiment: Flow cytometry analysis of the cell cycle of HepG2; format: cell-based; conditions: HepG2, 24 h, around IC50 concentration
Procedure, shortened: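 HepG2 cells (ca. 1 × 10^6) were seeded 24 h, then exposed to test compound for 24 h. Cells were harvested with 0.25% trypsin, spun 5 min at 1500 rpm, washed twice in PBS and fixed in 70% ethanol for 4 h at −20 °C. They were taken up in cold PBS with RNase A, stained with propidium iodide for 1 h in the dark and analysed by flow cytometry.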

[4] = system: ct-DNA; conditions: cited from earlier work
[5] = system: ct-DNA; conditions: cited from earlier work; remark: listed apart in the source

In the case of `N.N.[Cl][Pt][Cl]` [Cisplatin], the IC50 [1] is reported as 19.7 ± 1.53 µM, the IC50 [2] is reported as 18.4 ± 2.72 µM and the “cell population in the G1/G0, S and G2/M phases vs control” value [3] is reported as “decreases”. For the same molecule, the “cell population in the sub-G phase” value ([3]; control ca. 1%) was 47.3%.

In the case of `[Cl-].[Pt+2].c1ccc(-c2cccc(-c3ccccn3)n2)nc1` [Pt(terpy)Cl], the DNA binding mode [4] is listed as “shifts gradually from the intercalation mode to the covalent binding mode”.

For `CC[n+]1c(-c2ccccc2)c2cc(N)ccc2c2ccc(N)cc21` [ethidium bromide], the “binding constant (KEB) of ethidium bromide to DNA” value [5] is given as 1 × 10^5.
